Drawing on ChEMBL document CHEMBL4680084, “New β-Lactam Derivatives Modulate Cell Adhesion and Signaling Mediated by RGD-Binding and Leukocyte Integrins” (J Med Chem, 2016), this text covers EC50, Activity and IC50 for three molecules.

The structures appear in SMILES notation. Active and inactive are the calls of the source. No cut-off for these calls is given here.

One test concerns the target Integrin alpha-V/beta-5 (Homo sapiens, UniProt P06756+P18084). The test is described as follows: Agonist activity at alphaVbeta5 in human MCF7 cells assessed as increase in cell adhesion to fibrinogen pre-incubated for 30 mins before fibrinogen and further incubated for 1 hr by nitrophenyl-N-acetyl-beta-D-glucosaminide substrate based chromogenic assay. A digest of the protocol:
(§1)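 Compound or methanol vehicle pre-incubated with cells for 30 min at room temperature. Cells then plated on wells coated overnight at 4 °C with fibronectin 10 µg/mL (SK-MEL-24, K562, HT-29) or fibrinogen 10 µg/mL (MCF7, HEL). Seeding was 50,000 cells/well, or 100000 for HEL. Adhesion ran 1 h at room temperature. Wells washed with 1% BSA/PBS. Adherent cells read by hexosaminidase substrate, absorbance 405 nm. Quadruplicate, at least three repeats.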

Test [1] deals with T1, Integrin alpha-5/beta-1 (Homo sapiens, UniProt P05556+P08648). Description: Agonist activity at alpha5beta1 in human K562 cells assessed as increase in cell adhesion to fibronectin at 10 ug/ml pre-incubated for 30 mins and further incubated for 1 hr in presence of integrin antagonist c(-RGDfV) by nitrophenyl-N-acetyl-beta-D-glucosaminide substrate based chromogenic assay. Particulars: dose 10.0 µg/ml, time 90.0 min. Summed up: (§2)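 Agonist-coated wells (10 µg/mL in methanol). Cells pre-treated 10 min before plating with neutralizing anti-α5, anti-αv or anti-α4 antibody (10 µg/mL), or pre-incubated with c(-RGDfV) (1 µM). K562 plated at 50,000/well and Jurkat E6.1 at 500,000/well. Adhesion quantified as in the standard assay.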

Test [2] addresses T1, Integrin alpha-5/beta-1. Description: Agonist activity at alpha5beta1 in human K562 cells assessed as increase in cell adhesion to fibronectin at 10 ug/ml […] and further incubated for 1 hr in presence of neutralizing antibody against the alpha5 integrin subunit by nitrophenyl-N-acetyl-beta-D-glucosaminide substrate based chromogenic assay. The settings on record: dose 10.0 µg/ml, time 90.0 min.

The target in test [3] is Integrin alpha-L/beta-2 (Homo sapiens). Description: Binding affinity to human alphaLbeta2 incubated for 1 hr by scintillation-proximity assay based competitive solid-phase binding assay.
Test [4] has as its target Integrin alpha-L/beta-2 (LFA-1) (Homo sapiens) (UniProt P20701+P05107). Description: Antagonist activity at alphaLbeta2 in human Jurkat E6.1 cells assessed as reduction in ICAM-1-induced ERK1/2 phosphorylation by Western blot analysis. It is filed as cell-based. Particulars: filed as antagonist. A general note: A western blot detects proteins with antibodies after separation by electrophoresis.

Test [5] has as its target T2, Integrin alpha-4/beta-1 (Homo sapiens, UniProt P05556+P13612). Description: Inhibition of fibronectin binding to […] isolated from human Jurkat E6.1 cells incubated for 1 hr by scintillation-proximity assay based competitive solid-phase binding assay. It is filed as tissue-based.
The target in test [6] is Integrin alpha-IIb/beta-3 (Homo sapiens, UniProt P05106+P08514). Description: Inhibition of fibrinogen binding to alpha2bbeta3 isolated from human HEL cells incubated for 1 hr by […] competitive solid-phase binding assay.
Test [7] concerns the target T3, Integrin alpha-V/beta-3 (Homo sapiens, UniProt P05106+P06756). Description: Agonist activity at human alphaVbeta3 expressed in HEK293 cells assessed as reduction in fibronectin-induced ERK1/2 phosphorylation at 1 to 100 nM by Western blot analysis. Particulars: filed as agonist, dose 1-100 nM. It is filed as cell-based.
In test [8] the target is Integrin alpha-L/beta-2 (LFA-1) (Homo sapiens, UniProt P05107+P20701). The test is described as follows: Agonist activity at alphaLbeta2 in human Jurkat E6.1 cells assessed as increase in cell adhesion to ICAM1 pre-incubated for 30 mins before ICAM1 and further incubated for 30 mins by […]. The format is cell-based. A digest of the protocol: (§3)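 Jurkat E6.1 cells labelled with CellTracker green CMFDA (12.5 µM, 30 min, 37 °C), washed, then pre-incubated 30 min at 37 °C with compound or methanol. Plated at 500,000/well on VCAM-1 (α4β1) or ICAM-1 (αLβ2) coated wells (5 µg/mL) for 30 min at 37 °C. Cells lysed in 0.5% Triton X-100; fluorescence read Ex485/Em535. Quadruplicate, at least three repeats.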

Test [9] has as its target T2, Integrin alpha-4/beta-1. Description: Agonist activity at alpha4beta1 in human Jurkat E6.1 cells assessed as increase in cell adhesion to VCAM1 at 10 ug/ml pre-incubated for 30 mins and further incubated for 30 mins in presence of neutralizing antibody against the alpha4 integrin subunit by nitrophenyl-N-acetyl-beta-D-glucosaminide substrate based chromogenic assay. Particulars: dose 10.0 µg/ml, time 60.0 min. Summed up:
as §2

In test [10] the target is T2, Integrin alpha-4/beta-1. The test is described as follows: Agonist activity at alpha4beta1 in human Jurkat E6.1 cells assessed as increase in cell adhesion to VCAM1 pre-incubated for 30 mins before VCAM1 and further incubated for 30 mins by […]. It is filed as cell-based. A digest of the protocol:
as §3

The target of test [11] is T3, Integrin alpha-V/beta-3. Description: Agonist activity at alphaVbeta3 in human SK-MEL-24 cells assessed as increase in cell adhesion to fibronectin pre-incubated for 30 mins before fibronectin and further incubated for 1 hr by nitrophenyl-N-acetyl-beta-D-glucosaminide substrate based chromogenic assay. Summed up: as §1
Target sequence in this assay (P05106 27-788 limits assumed): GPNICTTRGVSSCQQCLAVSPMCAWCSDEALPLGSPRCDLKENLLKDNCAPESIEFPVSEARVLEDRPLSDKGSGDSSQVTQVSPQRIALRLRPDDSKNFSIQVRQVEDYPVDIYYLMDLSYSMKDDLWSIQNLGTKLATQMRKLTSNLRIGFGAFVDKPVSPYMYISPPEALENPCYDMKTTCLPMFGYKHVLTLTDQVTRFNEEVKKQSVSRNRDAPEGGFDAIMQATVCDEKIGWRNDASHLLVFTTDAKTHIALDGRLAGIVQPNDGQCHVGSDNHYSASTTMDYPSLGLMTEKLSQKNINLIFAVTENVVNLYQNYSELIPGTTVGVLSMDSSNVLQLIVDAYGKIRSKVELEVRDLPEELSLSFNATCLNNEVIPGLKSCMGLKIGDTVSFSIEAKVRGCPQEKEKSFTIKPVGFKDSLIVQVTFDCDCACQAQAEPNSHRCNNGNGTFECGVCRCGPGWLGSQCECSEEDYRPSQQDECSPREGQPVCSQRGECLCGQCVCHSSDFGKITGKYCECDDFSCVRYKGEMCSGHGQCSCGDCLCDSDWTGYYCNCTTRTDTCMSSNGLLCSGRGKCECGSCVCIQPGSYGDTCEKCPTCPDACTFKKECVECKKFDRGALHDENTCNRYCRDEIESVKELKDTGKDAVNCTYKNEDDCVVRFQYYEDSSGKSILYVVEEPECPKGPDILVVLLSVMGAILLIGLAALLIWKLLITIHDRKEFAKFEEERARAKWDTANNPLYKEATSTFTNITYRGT
Target sequence in this assay (P06756 31-889 limits assumed): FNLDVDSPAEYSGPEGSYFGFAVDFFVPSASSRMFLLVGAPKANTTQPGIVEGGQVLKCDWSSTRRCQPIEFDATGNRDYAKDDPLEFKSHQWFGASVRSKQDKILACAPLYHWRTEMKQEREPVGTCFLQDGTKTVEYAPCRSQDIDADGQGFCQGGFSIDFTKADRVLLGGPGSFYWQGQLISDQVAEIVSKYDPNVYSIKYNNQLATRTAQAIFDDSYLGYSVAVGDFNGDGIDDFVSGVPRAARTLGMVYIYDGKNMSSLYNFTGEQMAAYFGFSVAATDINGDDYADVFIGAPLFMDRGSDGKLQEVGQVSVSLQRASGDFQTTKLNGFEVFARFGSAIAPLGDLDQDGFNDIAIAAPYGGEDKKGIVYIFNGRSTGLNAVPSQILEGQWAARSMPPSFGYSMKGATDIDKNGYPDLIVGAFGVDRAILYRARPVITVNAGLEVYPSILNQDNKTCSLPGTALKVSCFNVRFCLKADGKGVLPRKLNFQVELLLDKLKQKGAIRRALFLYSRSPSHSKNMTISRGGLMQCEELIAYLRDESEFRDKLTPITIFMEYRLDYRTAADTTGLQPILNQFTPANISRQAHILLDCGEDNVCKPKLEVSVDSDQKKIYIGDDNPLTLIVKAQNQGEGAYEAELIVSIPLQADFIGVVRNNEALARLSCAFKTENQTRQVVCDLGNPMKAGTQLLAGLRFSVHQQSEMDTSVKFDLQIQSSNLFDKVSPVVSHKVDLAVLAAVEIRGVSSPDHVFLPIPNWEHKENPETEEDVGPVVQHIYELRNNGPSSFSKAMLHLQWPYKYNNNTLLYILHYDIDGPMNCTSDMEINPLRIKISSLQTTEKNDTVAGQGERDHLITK
Target sequence in this assay (P06756 891-1048 limits assumed): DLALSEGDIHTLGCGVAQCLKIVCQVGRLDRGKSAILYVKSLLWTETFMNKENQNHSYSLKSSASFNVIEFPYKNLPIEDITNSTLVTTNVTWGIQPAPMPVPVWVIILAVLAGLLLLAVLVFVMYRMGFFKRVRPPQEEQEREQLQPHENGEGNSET

Sequence of Integrin alpha-V/beta-5 (P06756 31-889 limits assumed): as the sequence (P06756 31-889 limits assumed) above
Sequence of Integrin alpha-V/beta-5 (P06756 891-1048 limits assumed): as the sequence (P06756 891-1048 limits assumed) above
Sequence of Integrin alpha-V/beta-5 (P18084 24-799 limits assumed): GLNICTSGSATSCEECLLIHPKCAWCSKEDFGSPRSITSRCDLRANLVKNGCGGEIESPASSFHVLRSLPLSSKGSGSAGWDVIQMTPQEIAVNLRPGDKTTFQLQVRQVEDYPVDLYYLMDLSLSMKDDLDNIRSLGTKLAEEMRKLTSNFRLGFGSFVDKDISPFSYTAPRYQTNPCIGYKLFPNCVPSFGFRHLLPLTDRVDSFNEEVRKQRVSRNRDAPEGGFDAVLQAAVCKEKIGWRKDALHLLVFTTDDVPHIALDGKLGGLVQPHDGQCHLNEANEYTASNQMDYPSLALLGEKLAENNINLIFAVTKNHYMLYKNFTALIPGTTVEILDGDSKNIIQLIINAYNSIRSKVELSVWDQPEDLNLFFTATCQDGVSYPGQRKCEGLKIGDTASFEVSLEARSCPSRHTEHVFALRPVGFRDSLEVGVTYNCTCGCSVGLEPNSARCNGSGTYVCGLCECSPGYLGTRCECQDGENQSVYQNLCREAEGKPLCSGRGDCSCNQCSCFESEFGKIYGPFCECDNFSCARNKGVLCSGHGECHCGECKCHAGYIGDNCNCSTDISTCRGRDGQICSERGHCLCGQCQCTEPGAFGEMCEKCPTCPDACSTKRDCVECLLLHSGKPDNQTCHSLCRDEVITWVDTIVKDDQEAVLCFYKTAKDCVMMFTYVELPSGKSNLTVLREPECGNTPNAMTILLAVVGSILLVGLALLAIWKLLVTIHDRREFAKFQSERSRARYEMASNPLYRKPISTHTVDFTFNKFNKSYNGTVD
T2 sequence (P05556 whole entry): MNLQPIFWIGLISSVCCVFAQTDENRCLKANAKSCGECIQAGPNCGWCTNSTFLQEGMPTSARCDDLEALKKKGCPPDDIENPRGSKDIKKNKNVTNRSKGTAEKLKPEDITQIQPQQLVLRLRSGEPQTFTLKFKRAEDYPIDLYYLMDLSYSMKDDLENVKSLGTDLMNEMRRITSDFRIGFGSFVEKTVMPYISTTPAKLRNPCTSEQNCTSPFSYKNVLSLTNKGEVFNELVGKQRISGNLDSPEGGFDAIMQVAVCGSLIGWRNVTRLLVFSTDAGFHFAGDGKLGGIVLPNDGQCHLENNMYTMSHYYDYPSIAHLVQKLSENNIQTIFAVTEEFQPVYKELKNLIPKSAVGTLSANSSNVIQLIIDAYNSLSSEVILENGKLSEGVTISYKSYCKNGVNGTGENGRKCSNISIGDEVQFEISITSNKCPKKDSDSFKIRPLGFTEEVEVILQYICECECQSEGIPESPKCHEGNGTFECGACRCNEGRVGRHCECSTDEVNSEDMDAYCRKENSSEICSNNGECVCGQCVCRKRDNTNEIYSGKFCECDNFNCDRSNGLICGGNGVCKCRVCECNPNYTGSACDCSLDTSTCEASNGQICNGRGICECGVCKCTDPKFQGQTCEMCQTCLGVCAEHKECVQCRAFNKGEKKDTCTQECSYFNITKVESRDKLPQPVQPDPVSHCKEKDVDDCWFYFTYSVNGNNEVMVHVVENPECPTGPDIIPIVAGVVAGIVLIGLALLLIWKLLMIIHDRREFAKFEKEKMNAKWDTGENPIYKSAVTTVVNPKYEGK
T2 sequence (P13612 whole entry): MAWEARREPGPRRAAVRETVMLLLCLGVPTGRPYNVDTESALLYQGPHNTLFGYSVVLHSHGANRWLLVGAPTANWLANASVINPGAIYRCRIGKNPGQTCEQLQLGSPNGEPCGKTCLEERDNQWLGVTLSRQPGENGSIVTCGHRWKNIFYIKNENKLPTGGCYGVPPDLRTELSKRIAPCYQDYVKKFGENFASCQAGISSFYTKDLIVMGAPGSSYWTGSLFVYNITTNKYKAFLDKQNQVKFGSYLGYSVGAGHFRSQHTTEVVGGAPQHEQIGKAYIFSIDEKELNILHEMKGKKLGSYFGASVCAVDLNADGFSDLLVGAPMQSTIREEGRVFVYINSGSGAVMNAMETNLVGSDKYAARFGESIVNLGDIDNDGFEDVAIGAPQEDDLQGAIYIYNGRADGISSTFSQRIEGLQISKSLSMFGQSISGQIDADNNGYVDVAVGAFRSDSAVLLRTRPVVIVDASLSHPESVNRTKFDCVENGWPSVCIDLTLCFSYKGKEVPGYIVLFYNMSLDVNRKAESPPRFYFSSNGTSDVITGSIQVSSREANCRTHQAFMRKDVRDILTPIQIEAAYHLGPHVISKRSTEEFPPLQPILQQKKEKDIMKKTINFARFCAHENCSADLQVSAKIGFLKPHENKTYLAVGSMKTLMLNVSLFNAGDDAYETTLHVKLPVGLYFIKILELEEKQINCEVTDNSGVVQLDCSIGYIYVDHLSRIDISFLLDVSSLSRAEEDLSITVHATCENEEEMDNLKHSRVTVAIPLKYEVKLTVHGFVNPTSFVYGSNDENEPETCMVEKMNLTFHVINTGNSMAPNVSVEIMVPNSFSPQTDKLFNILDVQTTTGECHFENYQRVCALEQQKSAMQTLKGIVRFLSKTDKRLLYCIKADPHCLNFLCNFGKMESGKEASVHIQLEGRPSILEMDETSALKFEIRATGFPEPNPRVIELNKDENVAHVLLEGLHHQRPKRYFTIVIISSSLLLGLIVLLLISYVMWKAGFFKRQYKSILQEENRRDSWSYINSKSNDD

As a reminder, the EC50 is the concentration giving half of the maximal effect. The IC50 is the concentration that inhibits the measured activity by half. Take `Nc1ccc(CNC(=O)N2C(=O)CC2CC(=O)O)cc1.O=C(O)C(F)(F)F` (configuration not stated): the EC50 at Integrin alpha-V/beta-5 is over 5 µM. Also, the outcome at Integrin alpha-5/beta-1 [1] and on Integrin alpha-5/beta-1 [2] was inactive. Also, the figures for the IC50 (in test [3]; at Integrin alpha-4/beta-1 [5]; in test [6]) were 0.0067 µM, 0.498 µM and over 1 µM, respectively. Besides, the Activity entry in test [4] is “Dose-dependent effect”. Moreover, at Integrin alpha-V/beta-3 [7], the outcome was Active.

Turning to `Cc1ccccc1NC(=O)N1C(=O)CC1CC(=O)NCC(=O)O` (configuration not stated), the EC50 (in test [8]; at Integrin alpha-V/beta-5; on Integrin alpha-4/beta-1 [10]; on Integrin alpha-V/beta-3 [11]) was over 5 µM throughout. For the same molecule, on Integrin alpha-5/beta-1 [1] (filed as agonist), the outcome was Active. In addition, the result on Integrin alpha-4/beta-1 [9] was inactive. This molecule also came in with an IC50 at Integrin alpha-4/beta-1 [5] of over 1 µM.

For the molecule `NCc1ccc(NC(=O)N2C(=O)CC2CC(=O)NCCC(=O)O)cc1.O=C(O)C(F)(F)F` (configuration not stated), the EC50 (in test [8]; at Integrin alpha-V/beta-5; on Integrin alpha-4/beta-1 [10]; on Integrin alpha-V/beta-3 [11]) was over 5 µM throughout. Besides, on Integrin alpha-5/beta-1 [1] (filed as agonist), the outcome was Active. In addition, at Integrin alpha-4/beta-1 [9], the outcome was inactive. In addition, the IC50 in test [6] was over 1 µM.
